In brackets after ≈: the same amount, converted by molar mass.

For assay [1], the system named is Staphylococcus aureus. Put plainly: Antibacterial activity against Staphylococcus aureus ATCC 6538 after 24 hrs by INT dye based microdilution assay. It counts as functional. As to conditions: ATCC 6538, 24 h. The procedure, abridged:
(§1)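 Broth microdilution in tryptic soy broth: overnight bacterial culture adjusted to 1×10^5 CFU/mL, 1.0×10^4 CFU per well; compounds dissolved in 5% DMSO, tested at 0.001-1.0 mg/ml; 24 h at 37°C. Streptomycin and ampicillin as positive controls, 5% DMSO as negative control; duplicate, repeated three times.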
(Dilution methods test growth across graded concentrations, often in twofold steps.)

The test system of a further assay is Bacillus cereus. Briefly: Antibacterial activity against Bacillus cereus after 24 hrs by INT dye based microdilution assay. It counts as functional. The procedure, abridged: as §1
The test system of another assay is Listeria monocytogenes. Briefly: Antibacterial activity against Listeria monocytogenes NCTC 7973 after 24 hrs by INT dye based microdilution assay. The note with it: NCTC 7973, 24 h. The format is functional. The method, boiled down: as §1
Another assay relates to Micrococcus flavus. Put plainly: Antibacterial activity against Micrococcus flavus ATCC 10240 after 24 hrs by INT dye based microdilution assay. The format is functional. As to conditions: ATCC 10240, 24 h. The procedure, abridged: as §1
A further assay has as its system Salmonella typhimurium. Put plainly: Antibacterial activity against Salmonella typhimurium ATCC 13311 after 24 hrs by INT dye based microdilution assay. It counts as functional, Salmonella enterica subsp. enterica serovar Typhimurium. As to conditions: Salmonella enterica, ATCC 13311, 24 h. The procedure, abridged: as §1
A further assay has as its system Enterobacter cloacae. Briefly: Antibacterial activity against Enterobacter cloacae after 24 hrs by INT dye based microdilution assay. The format is functional. The procedure, abridged:
as §1

Assay [2] relates to Pseudomonas aeruginosa. Briefly: Antibacterial activity against Pseudomonas aeruginosa ATCC 27853 after 24 hrs by INT dye based microdilution assay. As to conditions: ATCC 27853, 24 h. The format is functional. The procedure, abridged: as §1
For assay [3], the system named is Escherichia coli. Briefly: Antibacterial activity against Escherichia coli ATCC 35210 after 24 hrs by INT dye based microdilution assay. It counts as functional. The note with it: ATCC 35210, 24 h. The procedure, abridged:
as §1

Assay [4] deals with Staphylococcus aureus. Briefly: Antibacterial activity against methicillin-resistant Staphylococcus aureus after 24 hrs by INT dye based microdilution assay. It counts as functional. The method, boiled down: (§2)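 Broth microdilution in tryptic soy broth. Overnight culture adjusted to 1×10^5 CFU/mL, giving 1.0×10^4 CFU per well. Compounds dissolved in 5% DMSO and tested at 0.001-1.0 mg/ml. Plates incubated 24 h at 37°C. INT (0.2 mg/mL) then added, with 30 min at 37°C. Duplicate, repeated three times.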

Assay [5] deals with Pseudomonas aeruginosa. Briefly: Antibacterial activity against drug-resistant Pseudomonas aeruginosa after 24 hrs by INT dye based microdilution assay. The format is functional. The procedure, abridged:
as §2

In assay [6] the test system is Escherichia coli. Briefly: Antibacterial activity against drug-resistant Escherichia coli after 24 hrs by INT dye based microdilution assay. It counts as functional. The method, boiled down:
as §2

The test system of the next assay is Aspergillus fumigatus. Briefly: Antifungal activity against Aspergillus fumigatus isolate 1022 after 72 hrs by serial dilution assay. The note with it: isolate 1022, 72 h. It counts as functional. The procedure, abridged:
(§3)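 Modified microdilution: fungal spores washed off malt agar with sterile 0.85% saline plus 0.1% Tween 80, adjusted to about 1.0×10^5 per 100 µL well. Compounds in 5% DMSO (0.001-1.0 mg/ml) in malt broth; 72 h at 28°C on rotary shaker (160 rpm). MIC is lowest concentration without visible growth under binocular microscope. Bifonazole and ketoconazole controls (1-3500 µg/mL); three independent experiments in duplicate.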

Another assay relates to Aspergillus versicolor. Put plainly: Antifungal activity against Aspergillus versicolor ATCC 11730 after 72 hrs by serial dilution assay. As to conditions: ATCC 11730, 72 h. The format is functional. The method, boiled down:
as §3

In a further assay the test system is Aspergillus ochraceus. Put plainly: Antifungal activity against Aspergillus ochraceus ATCC 12066 after 72 hrs by serial dilution assay. It counts as functional. The note with it: ATCC 12066, 72 h. The method, boiled down:
as §3

A further assay has as its system Aspergillus niger. Briefly: Antifungal activity against Aspergillus niger ATCC 6275 after 72 hrs by serial dilution assay. It counts as functional. The note with it: ATCC 6275, 72 h. The procedure, abridged:
as §3

For another assay, the system named is Trichoderma viride. Put plainly: Antifungal activity against Trichoderma viride IAM 5061 after 72 hrs by serial dilution assay. The format is functional. As to conditions: IAM 5061, 72 h. The procedure, abridged: as §3
For the next assay, the system named is Talaromyces funiculosus. Briefly: Antifungal activity against Penicillium funiculosum ATCC 36839 after 72 hrs by serial dilution assay. The format is functional. As to conditions: ATCC 36839, 72 h. The procedure, abridged: as §3
For another assay, the system named is Penicillium ochrochloron. Briefly: Antifungal activity against Penicillium ochrochloron ATCC 9112 after 72 hrs by serial dilution assay. It counts as functional. As to conditions: ATCC 9112, 72 h. The method, boiled down: as §3
Another assay relates to Penicillium verrucosum. Put plainly: Antifungal activity against Penicillium cyclopium var verucosum after 72 hrs by serial dilution assay. The format is functional. The method, boiled down:
as §3

Take `CN[C@@H]1[C@H](O[C@H]2[C@H](O[C@H]3[C@H](O)[C@@H](O)[C@H](N=C(N)N)[C@@H](O)[C@@H]3N=C(N)N)O[C@@H](C)[C@]2(O)C=O)O[C@@H](CO)[C@H](O)[C@H]1O` [STREPTOMYCIN]: the MIC (usually the smallest concentration in the dilution series that meets the test's criterion for growth inhibition) in the assay on Staphylococcus aureus [1] worked out at 0.172 µM (≈ 0.1 µg/mL); with Bacillus cereus, 43 µM (≈ 25 µg/mL); in the assay with Listeria monocytogenes, 258 µM (≈ 150 µg/mL); in the assay with Micrococcus flavus, 86 µM (≈ 50 µg/mL); in the assay on Salmonella typhimurium it was 172 µM (≈ 100 µg/mL); against Enterobacter cloacae, 43 µM (≈ 25 µg/mL). Further, the MIC in the assay on Pseudomonas aeruginosa [2] is 172 µM (≈ 100 µg/mL); in the assay on Escherichia coli [3] it was 0.172 µM (≈ 0.1 µg/mL); in the assay with Staphylococcus aureus [4], 0.258 µM (≈ 0.15 µg/mL); against Pseudomonas aeruginosa [5] it was 129 µM (≈ 75 µg/mL); with Escherichia coli [6], 0.258 µM (≈ 0.15 µg/mL).
As for `O=C1N/C(=N\c2nnc(C34CC5CC(CC(C5)C3)C4)s2)S/C1=C/c1ccccc1[N+](=O)[O-]`, the MIC against Staphylococcus aureus [1] was 0.0322 µM (≈ 0.0151 µg/mL); in the assay with Bacillus cereus it was 32.2 µM (≈ 15.1 µg/mL); in the assay on Listeria monocytogenes it was 32.2 µM (≈ 15.1 µg/mL); with Micrococcus flavus, 32.2 µM (≈ 15.1 µg/mL); in the assay on Salmonella typhimurium it was 32.2 µM (≈ 15.1 µg/mL); in the assay with Enterobacter cloacae, 32.2 µM (≈ 15.1 µg/mL). Moreover, the MIC was found to be 32.2 µM (≈ 15.1 µg/mL) in the assay on Pseudomonas aeruginosa [2]; 0.0322 µM (≈ 0.0151 µg/mL) against Escherichia coli [3]; 321 µM (≈ 150 µg/mL) against Aspergillus fumigatus; 321 µM (≈ 150 µg/mL) in the assay on Aspergillus versicolor; 321 µM (≈ 150 µg/mL) with Aspergillus ochraceus; 482 µM (≈ 225 µg/mL) against Aspergillus niger. Also, the MIC came to 321 µM (≈ 150 µg/mL) with Trichoderma viride; 482 µM (≈ 225 µg/mL) against Talaromyces funiculosus; 321 µM (≈ 150 µg/mL) against Penicillium ochrochloron; 0.321 µM (≈ 0.15 µg/mL) with Penicillium verrucosum; 0.175 µM (≈ 0.0818 µg/mL) against Staphylococcus aureus [4]; 175 µM (≈ 81.8 µg/mL) with Pseudomonas aeruginosa [5]. In addition, in the assay on Escherichia coli [6], 0.175 µM (≈ 0.0818 µg/mL) was the least that counted as inhibitory (MIC).
`O=C1N/C(=N\c2nnc(C34CC5CC(CC(C5)C3)C4)s2)S/C1=C/c1cccc(Cl)c1Cl`: the MIC was determined as 0.244 µM (≈ 0.12 µg/mL) in the assay on Staphylococcus aureus [1]; 244 µM (≈ 120 µg/mL) with Bacillus cereus; 244 µM (≈ 120 µg/mL) in the assay with Listeria monocytogenes; 244 µM (≈ 120 µg/mL) with Micrococcus flavus; 122 µM (≈ 60 µg/mL) in the assay with Salmonella typhimurium; 244 µM (≈ 120 µg/mL) in the assay on Enterobacter cloacae. Besides, the minimum inhibitory concentration (MIC) amounted to 122 µM (≈ 60 µg/mL) against Pseudomonas aeruginosa [2]; 0.244 µM (≈ 0.12 µg/mL) against Escherichia coli [3]; 163 µM (≈ 80.1 µg/mL) in the assay with Aspergillus fumigatus; 163 µM (≈ 80.1 µg/mL) with Aspergillus versicolor; 163 µM (≈ 80.1 µg/mL) in the assay with Aspergillus ochraceus; 163 µM (≈ 80.1 µg/mL) against Aspergillus niger. Besides, the MIC was determined as 163 µM (≈ 80.1 µg/mL) in the assay with Trichoderma viride; 326 µM (≈ 160 µg/mL) with Talaromyces funiculosus; 163 µM (≈ 80.1 µg/mL) with Penicillium ochrochloron; 0.163 µM (≈ 0.0801 µg/mL) in the assay with Penicillium verrucosum; 0.183 µM (≈ 0.09 µg/mL) in the assay on Staphylococcus aureus [4]; 183 µM (≈ 90 µg/mL) in the assay on Pseudomonas aeruginosa [5]. Besides, the MIC in the assay with Escherichia coli [6] amounted to 0.183 µM (≈ 0.09 µg/mL).
Consider `Cc1ccc(/C=C2/S/C(=N/c3nnc(C45CC6CC(CC(C6)C4)C5)s3)NC2=O)cc1`, for which the MIC against Staphylococcus aureus [1] came to 0.115 µM (≈ 0.05 µg/mL); against Bacillus cereus it was 115 µM (≈ 50 µg/mL); in the assay on Listeria monocytogenes it was 59.3 µM (≈ 25.9 µg/mL); in the assay with Micrococcus flavus, 115 µM (≈ 50 µg/mL); against Salmonella typhimurium, 59.3 µM (≈ 25.9 µg/mL); with Enterobacter cloacae, 115 µM (≈ 50 µg/mL). Moreover, the MIC was found to be 115 µM (≈ 50 µg/mL) against Pseudomonas aeruginosa [2]; 0.115 µM (≈ 0.05 µg/mL) in the assay on Escherichia coli [3]; 367 µM (≈ 160 µg/mL) against Aspergillus fumigatus; 183 µM (≈ 79.9 µg/mL) against Aspergillus versicolor; 183 µM (≈ 79.9 µg/mL) in the assay on Aspergillus ochraceus; 183 µM (≈ 79.9 µg/mL) against Aspergillus niger. The MIC in the assay with Trichoderma viride was 367 µM (≈ 160 µg/mL); in the assay on Talaromyces funiculosus, 183 µM (≈ 79.9 µg/mL); in the assay on Penicillium ochrochloron, 183 µM (≈ 79.9 µg/mL); in the assay on Penicillium verrucosum it was 0.183 µM (≈ 0.0801 µg/mL); in the assay with Staphylococcus aureus [4] it was 0.115 µM (≈ 0.0501 µg/mL); in the assay on Pseudomonas aeruginosa [5], 115 µM (≈ 50.1 µg/mL). In the assay on Escherichia coli [6], the MIC turned out to be 0.115 µM (≈ 0.0501 µg/mL).
On to `O=C1N/C(=N\c2nnc(C34CC5CC(CC(C5)C3)C4)s2)S/C1=C/c1c(F)cccc1F`, for which the minimal inhibitory concentration (MIC) with Staphylococcus aureus [1] stood at 0.0436 µM (≈ 0.02 µg/mL); against Bacillus cereus, 43.6 µM (≈ 20 µg/mL); with Listeria monocytogenes it was 21.8 µM (≈ 10 µg/mL); with Micrococcus flavus, 43.6 µM (≈ 20 µg/mL); against Salmonella typhimurium it was 43.6 µM (≈ 20 µg/mL); in the assay on Enterobacter cloacae, 21.8 µM (≈ 10 µg/mL). The minimum inhibitory concentration (MIC) in the assay on Pseudomonas aeruginosa [2] came out at 43.6 µM (≈ 20 µg/mL); against Escherichia coli [3], 0.0436 µM (≈ 0.02 µg/mL); in the assay on Aspergillus fumigatus, 393 µM (≈ 180 µg/mL); against Aspergillus versicolor, 393 µM (≈ 180 µg/mL); against Aspergillus ochraceus it was 393 µM (≈ 180 µg/mL); against Aspergillus niger, 393 µM (≈ 180 µg/mL). Further, the MIC in the assay on Trichoderma viride was determined as 393 µM (≈ 180 µg/mL); in the assay on Talaromyces funiculosus, 393 µM (≈ 180 µg/mL); in the assay with Penicillium ochrochloron, 393 µM (≈ 180 µg/mL); against Penicillium verrucosum it was 0.393 µM (≈ 0.18 µg/mL); with Staphylococcus aureus [4], 0.393 µM (≈ 0.18 µg/mL); in the assay on Pseudomonas aeruginosa [5], 393 µM (≈ 180 µg/mL). Moreover, inhibition of growth in the assay on Escherichia coli [6] (MIC) required 0.393 µM (≈ 0.18 µg/mL).

The record behind these values is ChEMBL document CHEMBL4229530, “5-Adamantan thiadiazole-based thiazolidinones as antimicrobial agents. Design, synthesis, molecular docking and evaluation” (2018).
